Source: ChEMBL document CHEMBL4038305, “Benzoxaborole Antimalarial Agents. Part 5. Lead Optimization of Novel Amide Pyrazinyloxy Benzoxaboroles and Identification of a Preclinical Candidate” (J Med Chem, 2017)
pIC50: −log10 of the molar value.

Columns and labels:
[1] = tested on: Plasmodium falciparum; assay: Antimalarial activity against chloroquine-sensitive Plasmodium falciparum 3D7 infected in human erythrocytes assessed as reduction in [3H]-hypoxanthine incorporation preincubated for 24 hrs followed by [3H]-hypoxanthine addition measured after 24 hrs by scintillation counting method; type: functional, cell-based
Method in brief: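 P. falciparum 3D7 cultures were exposed to the compound for 48 h, with atovaquone as the reference control. IC50 was taken from three replicates.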

[2] = tested on: Plasmodium falciparum; assay: Antimalarial activity against chloroquine-resistant Plasmodium falciparum W2 infected in human erythrocytes after 48 hrs by YOYO-1 dye based flow cytometric analysis; type: functional, cell-based; details: W2, 48 h
Method in brief: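 P. falciparum W2 cultures were exposed to the compound for 48 h, with artemisinin and chloroquine as reference controls. IC50 was taken from two independent replicates.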

[3] = Metabolic stability in human hepatocytes at 22 uM after 44 hrs; type: ADME, cell-based, Hepatocyte
[4] = tested on: Plasmodium berghei; assay: Antimalarial activity against Plasmodium berghei infected in Swiss Webster mouse assessed as mouse survival rate at 100 mg/kg administered once daily via oral gavage for 4 consecutive days beginning 1 hr after infection measured on day 4 post infection relative to control; type: functional
Method in brief: (§1)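 Mice given an intraperitoneal injection of P. berghei-infected erythrocytes taken from a previously infected animal. Oral dosing once daily for 4 consecutive days, starting 1 h after infection. Vehicle: polyethylene glycol 300/propylene glycol/water (weight ratio 55/25/20). Percent survival recorded daily from day 4 to day 20. Chloroquine 30 mg/kg and vehicle-only groups served as controls.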

[5] = tested on: Plasmodium berghei; assay: Antimalarial activity against Plasmodium berghei infected in Swiss Webster mouse assessed as mouse survival rate at 33 mg/kg administered once daily via oral gavage for 4 consecutive days beginning 1 hr after infection measured on day 4 post infection relative to control; type: functional
Method in brief: (§2)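 P. berghei-infected erythrocytes taken from a previously infected mouse were injected intraperitoneally. Oral dosing, once daily for 4 consecutive days, began 1 h after infection, in polyethylene glycol 300/propylene glycol/water (55/25/20 by weight). Chloroquine at 30 mg/kg was the positive control, with a vehicle-only group. Percent survival was recorded daily from day 4 to day 20.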

[6] = tested on: Plasmodium berghei; assay: Antimalarial activity against Plasmodium berghei infected in Swiss Webster mouse assessed as mouse survival rate at 3.7 mg/kg administered once daily via oral gavage for 4 consecutive days beginning 1 hr after infection measured on day 4 post infection relative to control; type: functional; method in brief: as §2
[7] = tested on: Plasmodium berghei; assay: Antimalarial activity against Plasmodium berghei infected in Swiss Webster mouse assessed as mouse survival rate at 0.4 mg/kg administered once daily via oral gavage for 4 consecutive days beginning 1 hr after infection measured on day 4 post infection relative to control; type: functional; method in brief: as §1
[8] = tested on: Plasmodium berghei; assay: Antimalarial activity against Plasmodium berghei infected in Swiss Webster mouse assessed as mouse survival rate at 0.1 mg/kg administered once daily via oral gavage for 4 consecutive days beginning 1 hr after infection measured on day 4 post infection relative to control; type: functional; method in brief: as §1
[9] = tested on: Plasmodium berghei; assay: Antimalarial activity against Plasmodium berghei infected in Swiss Webster mouse assessed as mouse survival rate at 3.7 mg/kg administered once daily via oral gavage for 4 consecutive days beginning 1 hr after infection measured on day 5 post infection relative to control; type: functional; method in brief: as §2
[10] = tested on: Plasmodium berghei; assay: Antimalarial activity against Plasmodium berghei infected in Swiss Webster mouse assessed as mouse survival rate at 0.4 mg/kg administered once daily via oral gavage for 4 consecutive days beginning 1 hr after infection measured on day 5 post infection relative to control; type: functional; method in brief: as §1
[11] = tested on: Plasmodium berghei; assay: Antimalarial activity against Plasmodium berghei infected in Swiss Webster mouse assessed as mouse survival rate at 3.7 mg/kg administered once daily via oral gavage for 4 consecutive days beginning 1 hr after infection measured on day 7 post infection relative to control; type: functional; method in brief: as §2
[12] = tested on: Plasmodium berghei; assay: Antimalarial activity against Plasmodium berghei infected in Swiss Webster mouse assessed as mouse survival rate at 0.4 mg/kg administered once daily via oral gavage for 4 consecutive days beginning 1 hr after infection measured on day 7 post infection relative to control; type: functional; method in brief: as §1
[13] = tested on: Plasmodium berghei; assay: Antimalarial activity against Plasmodium berghei infected in Swiss Webster mouse assessed as mouse survival rate at 0.1 mg/kg administered once daily via oral gavage for 4 consecutive days beginning 1 hr after infection measured on day 7 post infection relative to control; type: functional; method in brief: as §1
[14] = tested on: Plasmodium berghei; assay: Antimalarial activity against Plasmodium berghei infected in Swiss Webster mouse assessed as mouse survival rate at 100 mg/kg administered once daily via oral gavage for 4 consecutive days beginning 1 hr after infection measured on day 8 post infection relative to control; type: functional; method in brief: as §1
[15] = tested on: Plasmodium berghei; assay: Antimalarial activity against Plasmodium berghei infected in Swiss Webster mouse assessed as mouse survival rate at 33 mg/kg administered once daily via oral gavage for 4 consecutive days beginning 1 hr after infection measured on day 8 post infection relative to control; type: functional; method in brief: as §2
[16] = tested on: Plasmodium berghei; assay: Antimalarial activity against Plasmodium berghei infected in Swiss Webster mouse assessed as mouse survival rate at 11 mg/kg administered once daily via oral gavage for 4 consecutive days beginning 1 hr after infection measured on day 8 post infection relative to control; type: functional; method in brief: as §2
[17] = tested on: Plasmodium berghei; assay: Antimalarial activity against Plasmodium berghei infected in Swiss Webster mouse assessed as mouse survival rate at 100 mg/kg administered once daily via oral gavage for 4 consecutive days beginning 1 hr after infection measured on day 9 post infection relative to control; type: functional; method in brief: as §1
[18] = tested on: Plasmodium berghei; assay: Antimalarial activity against Plasmodium berghei infected in Swiss Webster mouse assessed as mouse survival rate at 100 mg/kg administered once daily via oral gavage for 4 consecutive days beginning 1 hr after infection measured on day 10 post infection relative to control; type: functional; method in brief: as §1
[19] = tested on: Plasmodium berghei; assay: Antimalarial activity against Plasmodium berghei infected in Swiss Webster mouse assessed as mouse survival rate at 100 mg/kg administered once daily via oral gavage for 4 consecutive days beginning 1 hr after infection measured on day 11 post infection relative to control; type: functional; method in brief: as §1
[20] = tested on: Plasmodium berghei; assay: Antimalarial activity against Plasmodium berghei infected in Swiss Webster mouse assessed as mouse survival rate at 33 mg/kg administered once daily via oral gavage for 4 consecutive days beginning 1 hr after infection measured on day 11 post infection relative to control; type: functional; method in brief: as §2
[21] = tested on: Plasmodium berghei; assay: Antimalarial activity against Plasmodium berghei infected in Swiss Webster mouse assessed as mouse survival rate at 33 mg/kg administered once daily via oral gavage for 4 consecutive days beginning 1 hr after infection measured on day 13 post infection relative to control; type: functional; method in brief: as §2
[22] = tested on: Plasmodium berghei; assay: Antimalarial activity against Plasmodium berghei infected in Swiss Webster mouse assessed as mouse survival rate at 100 mg/kg administered once daily via oral gavage for 4 consecutive days beginning 1 hr after infection measured on day 14 post infection relative to control; type: functional; method in brief: as §1
[23] = tested on: Plasmodium berghei; assay: Antimalarial activity against Plasmodium berghei infected in Swiss Webster mouse assessed as mouse survival rate at 33 mg/kg administered once daily via oral gavage for 4 consecutive days beginning 1 hr after infection measured on day 14 post infection relative to control; type: functional; method in brief: as §2
[24] = tested on: Plasmodium falciparum; assay: Antimalarial activity against Plasmodium falciparum 3D7 0087/N9 infected in NOD/SCID IL2R gamma null mouse assessed as reduction in parasitemia administered once daily via oral gavage for 4 consecutive days measured on day 4 post infection; type: functional; details: 3D7 0087/N9, po, 96 h
Method in brief: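 Human-erythrocyte-engrafted NODscidIL2Rγnull mice carrying P. falciparum Pf3D70087/N9 in peripheral blood; compound given orally once daily for four consecutive days.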

[25] = tested on: Plasmodium berghei; assay: Antimalarial activity against Plasmodium berghei infected in Swiss Webster mouse assessed as mouse survival rate at 1.2 mg/kg administered once daily via oral gavage for 4 consecutive days beginning 1 hr after infection measured on day 4 post infection relative to control; type: functional; method in brief: as §1
[26] = tested on: Plasmodium berghei; assay: Antimalarial activity against Plasmodium berghei infected in Swiss Webster mouse assessed as mouse survival rate at 1.2 mg/kg administered once daily via oral gavage for 4 consecutive days beginning 1 hr after infection measured on day 6 post infection relative to control; type: functional; method in brief: as §1

In the case of Cc1c(Oc2cnc(C(=O)N3CC(O)(C(C)C)C3)cn2)ccc2c1B(O)OC2, the pIC50 [1] was 7.24, the pIC50 [2] was 7.39 and the Stability [3] was “Stable”. It also gave a survival at 100 mg/kg [4] of 100%, a survival at 33 mg/kg [5] of 100% and a survival at 3.7 mg/kg [6] of 100%. For the same compound, the survival at 0.4 mg/kg [7] was 100%, the survival at 0.1 mg/kg [8] was 100% and the survival at 3.7 mg/kg [9] was 100%. The survival at 0.4 mg/kg [10] was 100%, the survival at 3.7 mg/kg [11] was 0% and the survival at 0.4 mg/kg [12] was 0%. The survival at 0.1 mg/kg [13] was 0%, the survival at 100 mg/kg [14] was 100% and the survival at 33 mg/kg [15] was 100%. It also gave a survival at 11 mg/kg [16] of 60%, a survival at 100 mg/kg [17] of 100% and a survival at 100 mg/kg [18] of 100%. It also gave a survival at 100 mg/kg [19] of 100%, a survival at 33 mg/kg [20] of 100% and a survival at 33 mg/kg [21] of 100%. For the same compound, the survival at 100 mg/kg [22] was 100%, the survival at 33 mg/kg [23] was 0% and the ED90 [24] was under 5 mg/kg.

In the case of CCC1(O)CN(C(=O)c2cnc(Oc3ccc4c(c3C)B(O)OC4)cn2)C1, the pIC50 [1] was 7.26, the pIC50 [2] was 7.54 and the Stability [3] was “Stable”. It also gave a survival at 100 mg/kg [4] of 100%, a survival at 33 mg/kg [5] of 100% and a survival at 3.7 mg/kg [6] of 100%. It also gave a survival at 1.2 mg/kg [25] of 100%, a survival at 0.4 mg/kg [7] of 100% and a survival at 0.1 mg/kg [8] of 100%. It also gave a survival at 3.7 mg/kg [9] of 100%, a survival at 0.4 mg/kg [10] of 100% and a survival at 1.2 mg/kg [26] of 100%. It also gave a survival at 3.7 mg/kg [11] of 0%, a survival at 0.4 mg/kg [12] of 0% and a survival at 0.1 mg/kg [13] of 0%. For the same compound, the survival at 100 mg/kg [14] was 100%, the survival at 33 mg/kg [15] was 100% and the survival at 11 mg/kg [16] was 0%. The survival at 100 mg/kg [17] was 100%, the survival at 100 mg/kg [18] was 100% and the survival at 100 mg/kg [19] was 100%. The survival at 33 mg/kg [20] was 20%, the survival at 33 mg/kg [21] was 20% and the survival at 100 mg/kg [22] was 0%. The survival at 33 mg/kg [23] was 0% and the ED90 [24] was 0.84 mg/kg.

In the case of Cc1c(Oc2cnc(C(=O)N3CC(C)(O)C3)cn2)ccc2c1B(O)OC2, the pIC50 [1] was 7.37, the pIC50 [2] was 7.49 and the Stability [3] was “Stable”. For the same compound, the survival at 100 mg/kg [4] was 100%, the survival at 33 mg/kg [5] was 100% and the survival at 3.7 mg/kg [6] was 100%. The survival at 1.2 mg/kg [25] was 100%, the survival at 0.4 mg/kg [7] was 100% and the survival at 0.1 mg/kg [8] was 100%. For the same compound, the survival at 3.7 mg/kg [9] was 100%, the survival at 0.4 mg/kg [10] was 100% and the survival at 1.2 mg/kg [26] was 100%. It also gave a survival at 3.7 mg/kg [11] of 60%, a survival at 0.4 mg/kg [12] of 0% and a survival at 0.1 mg/kg [13] of 0%. For the same compound, the survival at 100 mg/kg [14] was 100%, the survival at 33 mg/kg [15] was 100% and the survival at 11 mg/kg [16] was 100%. The survival at 100 mg/kg [17] was 100%, the survival at 100 mg/kg [18] was 100% and the survival at 100 mg/kg [19] was 100%. For the same compound, the survival at 33 mg/kg [20] was 100%, the survival at 33 mg/kg [21] was 100% and the survival at 100 mg/kg [22] was 60%. For the same compound, the survival at 33 mg/kg [23] was 0% and the ED90 [24] was 0.85 mg/kg.

For Cc1c(Oc2cnc(C(=O)N3CC(O)(C(F)(F)F)C3)cn2)ccc2c1B(O)OC2, the pIC50 [1] was 8.10, the pIC50 [2] was 8.18 and the Stability [3] was “Stable”. For the same compound, the survival at 100 mg/kg [4] was 100%, the survival at 33 mg/kg [5] was 100% and the survival at 3.7 mg/kg [6] was 100%. It also gave a survival at 0.4 mg/kg [7] of 100%, a survival at 0.1 mg/kg [8] of 100% and a survival at 3.7 mg/kg [9] of 100%. For the same compound, the survival at 0.4 mg/kg [10] was 100%, the survival at 3.7 mg/kg [11] was 0% and the survival at 0.4 mg/kg [12] was 0%. The survival at 0.1 mg/kg [13] was 0%, the survival at 100 mg/kg [14] was 100% and the survival at 33 mg/kg [15] was 100%. For the same compound, the survival at 11 mg/kg [16] was 0%, the survival at 100 mg/kg [17] was 100% and the survival at 100 mg/kg [18] was 100%. The survival at 100 mg/kg [19] was 100%, the survival at 33 mg/kg [20] was 50% and the survival at 33 mg/kg [21] was 50%. The survival at 100 mg/kg [22] was 100%, the survival at 33 mg/kg [23] was 0% and the ED90 [24] was under 5 mg/kg.
